Assay results published in ChEMBL document CHEMBL1158036, “Steroidal saponins from Solanum nigrum” (J Nat Prod, 2006).

Tests used:
[1] = test system: HepG2; test: (§1) Cytotoxicity against human Hep G2 after 48 hrs by MTT assay; assay type: functional
In short: (§2)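 Cells grown in RPMI 1640 with 10% FBS, trypsinized at 70% confluence; 1.0 × 10^4 cells per well cultured 24 h before treatment. Compounds at 100-3.125 µM, vehicle 0.1% DMSO, 48 h exposure; MTT read at 570 nm. IC50 where 100 × (C − T)/(C − B) = 50, derived by LOGIT method; mean ± SD of three independent experiments.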

[2] = test system: NCI-H460; test: Cytotoxicity against human NCI-H460 after 48 hrs by MTT assay; assay type: functional, cell-based; settings: for IC50: NCI-H460, 48 h; in short: as §2
[3] = test system: MCF7; test: Cytotoxicity against human MCF7 after 48 hrs by MTT assay; assay type: functional, cell-based; settings: for IC50: MCF7, 48 h; in short: as §2
[4] = test system: SF-268; test: Cytotoxicity against human SF-268 after 48 hrs by MTT assay; assay type: functional, cell-based; settings: for IC50: SF-268, 48 h; in short: as §2
[5] = as §1; assay type: functional; settings: HepG2, 48 h; in short: as §2

Structure (SMILES) | Activity [1] | Activity [2] | Activity [3] | Activity [4] | IC50 [5] | IC50 [2] | IC50 [3] | IC50 [4]
C[C@H]1CO[C@@]2(O[C@H]3C[C@H]4[C@@H]5CC[C@H]6C[C@@H](O[C@@H]7O[C@H](CO)[C@H](O[C@@H]8O[C@H](CO)[C@@H](O)[C@H](O[C@@H]9OC[C@@H](O)[C@H](O)[C@H]9O)[C@H]8O[C@@H]8O[C@H](CO)[C@@H](O)[C@H](O)[C@H]8O)[C@H](O)[C@H]7O)CC[C@]6(C)[C@H]5CC[C@]4(C)[C@H]3[C@@H]2C)[C@@H](O[C@@H]2O[C@H](CO)[C@@H](O)[C@H](O)[C@H]2O)C1 | Not toxic | Not toxic | Not toxic | Not toxic |  |  |  | 
C[C@@H]1C[C@H](O)[C@@]2(OC1=O)O[C@H]1C[C@H]3[C@@H]4CC[C@H]5C[C@@H](O[C@@H]6O[C@H](CO)[C@H](O[C@@H]7O[C@H](CO)[C@@H](O)[C@H](O[C@@H]8OC[C@@H](O)[C@H](O)[C@H]8O)[C@H]7O[C@@H]7OC[C@H](O)[C@H](O)[C@H]7O)[C@H](O)[C@H]6O[C@@H]6O[C@@H](C)[C@H](O)[C@@H](O)[C@H]6O)CC[C@]5(C)[C@H]4CC[C@]3(C)[C@H]1[C@@H]2C | Not toxic | Not toxic | Not toxic | Not toxic |  |  |  | 
C[C@@H]1C[C@H](O)[C@@]2(OC1=O)O[C@H]1[C@H](O)[C@H]3[C@@H]4CC[C@H]5C[C@@H](O[C@@H]6O[C@H](CO)[C@H](O[C@@H]7O[C@H](CO)[C@@H](O)[C@H](O[C@@H]8OC[C@@H](O)[C@H](O)[C@H]8O)[C@H]7O[C@@H]7OC[C@H](O)[C@H](O)[C@H]7O)[C@H](O)[C@H]6O[C@@H]6O[C@@H](C)[C@H](O)[C@@H](O)[C@H]6O)CC[C@]5(C)[C@H]4CC[C@]3(C)[C@H]1[C@@H]2C | Not toxic | Not toxic | Not toxic | Not toxic |  |  |  | 
C[C@@H]1CC[C@@]2(OC1)O[C@H]1C[C@H]3[C@@H]4CC[C@H]5C[C@@H](O[C@@H]6O[C@H](CO)[C@H](O[C@@H]7O[C@H](CO)[C@@H](O)[C@H](O[C@@H]8OC[C@@H](O)[C@H](O)[C@H]8O)[C@H]7O[C@@H]7O[C@H](CO)[C@@H](O)[C@H](O)[C@H]7O)[C@H](O)[C@H]6O)CC[C@]5(C)[C@H]4CC[C@]3(C)[C@H]1[C@@H]2C [DEGALACTOTIGONIN] |  |  |  |  | 0.25 µM | 4.49 µM | 1.57 µM | 3.19 µM
C[C@@H]1CC[C@@]2(OC1)O[C@H]1[C@H](O)[C@H]3[C@@H]4CC[C@H]5C[C@@H](O[C@@H]6O[C@H](CO)[C@H](O[C@@H]7O[C@H](CO)[C@@H](O)[C@H](O[C@@H]8OC[C@@H](O)[C@H](O)[C@H]8O)[C@H]7O[C@@H]7O[C@H](CO)[C@@H](O)[C@H](O)[C@H]7O)[C@H](O)[C@H]6O)CC[C@]5(C)[C@H]4CC[C@]3(C)[C@H]1[C@@H]2C | Not toxic | Not toxic | Not toxic | Not toxic |  |  |  | 
CC[C@@]1(O)C(=O)OCc2c1cc1n(c2=O)Cc2cc3cc(O)ccc3nc2-1 [HYDROXYCAMPTOTHECIN] |  |  |  |  | 6.49 µM | 38.6 µM | 19.1 µM | 29.9 µM
C[C@@H]1C[C@H](O)[C@@]2(OC1=O)O[C@H]1[C@H](O)[C@H]3[C@@H]4CC[C@H]5C[C@@H](O[C@@H]6O[C@H](CO)[C@H](O[C@@H]7O[C@H](CO)[C@@H](O)[C@H](O[C@@H]8O[C@H](CO)[C@@H](O)[C@H](O)[C@H]8O)[C@H]7O[C@@H]7O[C@H](CO)[C@@H](O)[C@H](O)[C@H]7O)[C@H](O)[C@H]6O)CC[C@]5(C)[C@H]4CC[C@]3(C)[C@H]1[C@@H]2C | Not toxic | Not toxic | Not toxic | Not toxic |  |  |  | 
C[C@@H]1CC[C@@]2(OC1)O[C@H]1C[C@H]3[C@@H]4CC=C5C[C@@H](O[C@@H]6O[C@H](CO)[C@@H](O[C@@H]7O[C@@H](C)[C@H](O)[C@@H](O)[C@H]7O[C@@H]7O[C@H](CO)[C@@H](O)[C@H](O)[C@H]7O)[C@H](O)[C@H]6O[C@@H]6O[C@@H](C)[C@H](O)[C@@H](O)[C@H]6O)CC[C@]5(C)[C@H]4CC[C@]3(C)[C@@]1(O)[C@@H]2C | Not toxic | Not toxic | Not toxic | Not toxic |  |  |  | 
